Measurements collected from several papers.
Each line is one published result; the experiments were not run side by side.
ACVR2A: Activin receptor type-2A (ACVR2A, Homo sapiens, UniProt P27037)
STK35: Serine/threonine-protein kinase 35 (STK35, Homo sapiens, UniProt Q8TDR2)
SETD7: Histone-lysine N-methyltransferase SETD7 (SETD7, Homo sapiens, UniProt Q8WTS6)
PIP4K2A: Phosphatidylinositol 5-phosphate 4-kinase type-2 alpha (PIP4K2A, Homo sapiens, UniProt P48426)
Methionyl-tRNA synthetase, putative: Methionyl-tRNA synthetase, putative (Trypanosoma brucei brucei, UniProt Q38C91)
BRD9: Bromodomain-containing protein 9 (BRD9, Homo sapiens, UniProt Q9H8M2)
SLC10A2: Ileal sodium/bile acid cotransporter (SLC10A2, Homo sapiens, UniProt Q12908)

Compound	target	test	system	conditions	measurement	result
Cn1c2c(c3ccc(Cl)c(Cl)c31)C(C#N)C1(CCN(C(=O)OC(C)(C)C)CC1)NC2=O (racemic)	ACVR2A	thermal stability, DSF		10 µM	ΔTm	0 °C
Nc1ccn([C@H]2C[C@H](O)[C@@H](COP(=O)(O)OP(=O)(O)OP(=O)(O)O)O2)c(=O)n1	DNA polymerase lambda (POLL, Homo sapiens, UniProt Q9UGP5)	enzyme activity, substrate			Km	0.016 µM
COc1cc(Cl)c(C(=O)N[C@@H](CN[C@H]2CC[C@@H](N)CC2)Cc2ccc(C#N)cc2)cc1-c1ccc(CN[C@H](C)c2ccc(C)cc2)o1	STK35	enzyme activity, inhibitor		1 µM	remaining activity	98%
CC(=O)N[C@H]1CSSC[C@@H](C(=O)N[C@@H](Cc2c[nH]c3ccccc23)C(N)=O)NC(=O)[C@H](Cc2ccccc2)NC(=O)[C@H](CCCNC(=N)N)NC1=O	Melanocortin receptor 5 (MC5R, Homo sapiens, UniProt P33032)	cAMP, agonist	HEK293	3 min	Emax	0%
O=c1c(-c2cc(O)c(O)c(O)c2)coc2cc(O)c(O)c(O)c12	SETD7	cell-free assay		10 µM	inhibition	34%
Cn1c2c(c3ccc(Cl)c(Cl)c31)C(C#N)C1(CCCC1)NC2=O (stereo not drawn)	ACVR2A	thermal stability, DSF		10 µM	ΔTm	0 °C
Cc1ccc(NC(=O)c2ccc(C)c(C(F)(F)F)c2)cc1C#Cc1nn(C2CCC(O)CC2)c2ncnc(N)c12 (stereo not drawn)	PIP4K2A	cell-free assay, inhibitor		10 µM	remaining signal	100%
Cc1cnc(NC2CCOCC2)nc1-n1cnc(C(=O)NC(CN)c2cc(F)cc(Cl)c2)c1 (stereo not drawn)	PIP4K2A	enzyme activity, inhibitor, radiometric		1 µM	remaining activity	102%
O=C(Cc1cc(Cl)cc(Cl)c1)N1CCCC(c2nc3cc(Cl)c(F)cc3[nH]2)C1 (stereo not drawn)	Methionyl-tRNA synthetase, putative	thermal stability, DSF		100 µM	ΔTm	7 °C
C[S+]([O-])c1ccc(-c2nc(-c3ccncc3)c(-c3ccc(F)cc3)[nH]2)cc1 (stereo not drawn)	BRD9	thermal stability, DSF		10 µM	ΔTm	-0.33 °C
Nc1nc(NC2CC2)c2ncn([C@H]3C=C[C@@H](CO)C3)c2n1	SLC10A2	transporter uptake, inhibitor, radiometric		1 mM	inhibition	13.1%
Cc1ccc(C(=O)Nc2ccc(CN3CCN(C)CC3)c(C(F)(F)F)c2)cc1C#Cc1cnc2cccnn12	STK35	enzyme activity, inhibitor		23.5 nM	remaining activity	98%
COC(=O)c1ccc(N2CCN(C)CC2)c(NC(=O)c2cccc(OC)c2)c1	WD repeat-containing protein 5 (WDR5, Homo sapiens, UniProt P61964)	thermal stability, DSF		100 µM	ΔTm	8.4 °C
COc1cc2ncnc(Nc3ccc(F)c(Cl)c3)c2cc1OCCCN1CCOCC1	SLC10A2	transporter uptake, inhibitor, radiometric		1 mM	inhibition	< 10%
NS(=O)(=O)c1ccc(Nc2nc(-c3ccc(F)cc3)c3ccccc3n2)cc1	BRD9	binding, competition with immobilised ligand		1 µM	remaining binding	81%
CCCCOc1cc(C(=O)NCCN(CC)CC)c2ccccc2n1	SLC10A2	transporter uptake, inhibitor, radiometric		1 mM	inhibition	68.8%
O=c1oc2c(O)c(O)cc3c(=O)oc4c(O)c(O)cc1c4c23	SETD7	cell-free assay		10 µM	inhibition	20%
Cc1cnc(Nc2ccc(OCCN3CCCC3)cc2)nc1Nc1cccc(S(=O)(=O)NC(C)(C)C)c1	BRD9	thermal stability, DSF		10 µM	ΔTm	0.58 °C
Nc1ncnc2occ(-c3ccc(NC(=O)Nc4cc(C(F)(F)F)ccc4F)cc3)c12	Cyclin-dependent kinase-like 3 (CDKL3, Homo sapiens, UniProt Q8IVW4)	cell-free assay		20 µM	remaining signal	0.8%
Oc1ccc(-c2nc(-c3ccncc3)c(-c3ccc(F)cc3)[nH]2)cc1	PHIP, BD2 (Homo sapiens, UniProt Q8WWQ0)	thermal stability, DSF		10 µM	ΔTm	0.27 °C
O=C(Cc1cc(Cl)cc(Cl)c1)N1CCCC(c2nc3cc(Cl)c(Cl)cc3[nH]2)C1 (stereo not drawn)	Methionyl-tRNA synthetase, putative	thermal stability, DSF		100 µM	ΔTm	7 °C
